In ChEMBL document CHEMBL1649304, “Efficacy of posaconazole as treatment and prophylaxis against Fusarium solani” (Antimicrob Agents Chemother, 2010):
Values after ≈ are worked out from the molar mass of the structure shown. Active and inactive are the calls of the source. No cut-off for these calls is given here.

Experiments:
[1] = tested on: Fusarium solani; experiment: Antifungal activity against mid- inoculum 6.5 x 10^5 conidia/ml Fusarium solani infected in ICR mouse assessed as bacterial count in kidney tissue at 6.25 mg/kg, po BID treated 2 days prior of infection; assay type: functional
Summary of the method: (§1)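 Prophylaxis model: posaconazole oral suspension was given by gavage BID starting 2 days before i.v. conidial challenge and continued to day 9. ICR mice were made neutropenic with 5-fluorouracil 150 mg/kg i.v. 1 day pre-inoculation, with n ≥10 per regimen. Kidneys were homogenized and plated on potato dextrose agar, and CFU/g was read after 48 h. Results were compared with untreated controls by Mann-Whitney.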

[2] = tested on: Fusarium solani; experiment: Antifungal activity against high inoculum 2.9 x 10^6 conidia/animal Fusarium solani infected in ICR mouse assessed as rate of survival at 25 mg/kg, po BID treated after 12 hrs of inoculation; assay type: functional, organism-based; parameters: dose 25 mg/kg
Summary of the method: (§2)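 Neutropenic ICR mice (5-fluorouracil 150 mg/kg i.v., day −1) were infected i.v. with F. solani 95-2478 conidia. Posaconazole oral suspension was gavaged BID starting 12 h postinoculation and continued to day 9, then mice were followed off therapy to day 15. Moribund mice were euthanized and death was recorded the next day. Median and percent survival come from Kaplan-Meier curves versus untreated controls.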

[3] = tested on: Fusarium solani; experiment: Antifungal activity against low - inoculum 7.5 x 10^4 conidia/ml Fusarium solani infected in ICR mouse assessed as bacterial count in kidney tissue at 25 mg/kg, po BID treated 2 days prior of infection; assay type: functional; summary of the method: as §1
[4] = tested on: Fusarium solani; experiment: Antifungal activity against inoculum range 6.5 x 10^5 to 6.8 x 10^5 conidia/animal Fusarium solani infected in ICR mouse assessed as bacterial count in kidney tissue at 12.5 mg/kg, po BID treated after 12 hrs of inoculation; assay type: functional
Summary of the method: (§3)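 Outbred ICR mice were made neutropenic with 5-fluorouracil 150 mg/kg i.v. 1 day before i.v. infection with F. solani isolate 95-2478 conidia (0.2 ml). Posaconazole oral suspension was given by gavage BID from 12 h after inoculation until day 9. Kidneys from moribund animals were homogenized and plated on potato dextrose agar, and CFU/g was counted after 48 h. Group medians were compared with untreated controls by Mann-Whitney.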

[5] = tested on: Fusarium solani; experiment: Antifungal activity against mid- inoculum 6.5 x 10^5 conidia/ml Fusarium solani infected in ICR mouse assessed as rate of survival at 12.5 mg/kg, po BID treated 2 days prior of infection; assay type: functional, organism-based; parameters: dose 12.5 mg/kg
Summary of the method: (§4)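 Dosing began 2 days before i.v. F. solani 95-2478 challenge in ICR mice made neutropenic with 5-fluorouracil (150 mg/kg i.v., day −1). Posaconazole oral suspension was gavaged BID through day 9, with observation off drug until day 15, n ≥10 per regimen. Moribund animals were euthanized and scored dead the next day. Kaplan-Meier median survival was compared with untreated controls.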

[6] = tested on: Fusarium solani; experiment: Antifungal activity against low - inoculum 7.5 x 10^4 conidia/ml Fusarium solani infected in ICR mouse assessed as rate of survival at 50 mg/kg, po BID treated 2 days prior of infection; assay type: functional, organism-based; parameters: dose 50 mg/kg; summary of the method: as §4
[7] = tested on: Fusarium solani; experiment: Antifungal activity against mid- inoculum 6.5 x 10^5 conidia/ml Fusarium solani infected in ICR mouse assessed as rate of survival at 50 mg/kg, po BID treated 2 days prior of infection; assay type: functional, organism-based; parameters: dose 50 mg/kg; summary of the method: as §4
[8] = tested on: Fusarium solani; experiment: Antifungal activity against inoculum of 1x10^5 conidia/ml Fusarium solani isolate 95-2478 after 24 hrs by XTT assay; assay type: functional, organism-based; conditions: isolate 95-2478, 24 h
Summary of the method: (§5)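 Isolate 95-2478 conidia were grown 10 days at 37°C on potato dextrose agar. They were exposed in microtiter trays to posaconazole (DMSO stock; final 0 to 8 μg/ml) in RPMI with 2% glucose and 0.165 M MOPS, pH 7.0. Incubation ran 24 or 48 h, and XTT reduction was read at 492 nm in triplicate. Absorbance was expressed as percent of growth control, and IC50/IC90 came from a four-parameter inhibitory sigmoid fit.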

[9] = tested on: Fusarium solani; experiment: Antifungal activity against inoculum of 1x10^4 conidia/ml Fusarium solani isolate 95-2478 after 48 hrs by XTT assay; assay type: functional, organism-based; conditions: isolate 95-2478, 48 h; summary of the method: as §5
[10] = tested on: Fusarium solani; experiment: Antifungal activity against inoculum range 6.5 x 10^5 to 6.8 x 10^5 conidia/animal Fusarium solani infected in ICR mouse assessed as bacterial count in kidney tissue at 50 mg/kg, po BID treated after 12 hrs of inoculation; assay type: functional; summary of the method: as §3
[11] = tested on: Fusarium solani; experiment: Antifungal activity against inoculum range 6.5 x 10^5 to 6.8 x 10^5 conidia/animal Fusarium solani infected in ICR mouse assessed as rate of survival at 6.25 mg/kg, po BID treated after 12 hrs of inoculation; assay type: functional, organism-based; parameters: dose 6.25 mg/kg; summary of the method: as §2
[12] = tested on: Fusarium solani; experiment: Antifungal activity against inoculum range 7.7 x 10^4 to 7.8 x 10^4 conidia/animal Fusarium solani infected in ICR mouse assessed as rate of survival at 12.5 mg/kg, po BID treated after 12 hrs of inoculation; assay type: functional, organism-based; parameters: dose 12.5 mg/kg; summary of the method: as §2
[13] = tested on: Fusarium solani; experiment: Antifungal activity against inoculum range 7.7 x 10^4 to 7.8 x 10^4 conidia/animal Fusarium solani infected in ICR mouse assessed as bacterial count in kidney tissue at 12.5 mg/kg, po BID treated after 12 hrs of inoculation; assay type: functional; summary of the method: as §3
[14] = tested on: Fusarium solani; experiment: Antifungal activity against high inoculum 2.9 x 10^6 conidia/animal Fusarium solani infected in ICR mouse assessed as rate of survival at 12.5 mg/kg, po BID treated after 12 hrs of inoculation; assay type: functional, organism-based; parameters: dose 12.5 mg/kg; summary of the method: as §2
[15] = tested on: Fusarium solani; experiment: Antifungal activity against high inoculum 2.9 x 10^6 conidia/animal Fusarium solani infected in ICR mouse assessed as bacterial count in kidney tissue at 6.25 mg/kg, po BID treated after 12 hrs of inoculation; assay type: functional; summary of the method: as §3
[16] = tested on: Fusarium solani; experiment: Antifungal activity against inoculum range 7.7 x 10^4 to 7.8 x 10^4 conidia/animal Fusarium solani infected in ICR mouse assessed as rate of survival at 6.25 mg/kg, po BID treated after 12 hrs of inoculation; assay type: functional, organism-based; parameters: dose 6.25 mg/kg; summary of the method: as §2
[17] = tested on: Fusarium solani; experiment: Antifungal activity against low - inoculum 7.5 x 10^4 conidia/ml Fusarium solani infected in ICR mouse assessed as bacterial count in kidney tissue at 12.5 mg/kg, po BID treated 2 days prior of infection; assay type: functional; summary of the method: as §1
[18] = tested on: Fusarium solani; experiment: Antifungal activity against high inoculum 2.9 x 10^6 conidia/animal Fusarium solani infected in ICR mouse assessed as rate of survival at 6.25 mg/kg, po BID treated after 12 hrs of inoculation; assay type: functional, organism-based; parameters: dose 6.25 mg/kg; summary of the method: as §2
[19] = tested on: Fusarium solani; experiment: Antifungal activity against inoculum range 7.7 x 10^4 to 7.8 x 10^4 conidia/animal Fusarium solani infected in ICR mouse assessed as rate of survival at 50 mg/kg, po BID treated after 12 hrs of inoculation; assay type: functional, organism-based; parameters: dose 50 mg/kg; summary of the method: as §2
[20] = tested on: Fusarium solani; experiment: Antifungal activity against low - inoculum 7.5 x 10^4 conidia/ml Fusarium solani infected in ICR mouse assessed as bacterial count in kidney tissue at 50 mg/kg, po BID treated 2 days prior of infection; assay type: functional; summary of the method: as §1
[21] = tested on: Fusarium solani; experiment: Antifungal activity against high inoculum 2.9 x 10^6 conidia/animal Fusarium solani infected in ICR mouse assessed as rate of survival at 50 mg/kg, po BID treated after 12 hrs of inoculation; assay type: functional, organism-based; parameters: dose 50 mg/kg; summary of the method: as §2
[22] = tested on: Fusarium solani; experiment: Antifungal activity against mid- inoculum 6.5 x 10^5 conidia/ml Fusarium solani infected in ICR mouse assessed as rate of survival at 25 mg/kg, po BID treated 2 days prior of infection; assay type: functional, organism-based; parameters: dose 25 mg/kg; summary of the method: as §4
[23] = tested on: Fusarium solani; experiment: Antifungal activity against low - inoculum 7.5 x 10^4 conidia/ml Fusarium solani infected in ICR mouse assessed as rate of survival at 12.5 mg/kg, po BID treated 2 days prior of infection; assay type: functional, organism-based; parameters: dose 12.5 mg/kg; summary of the method: as §4

CC[C@@H]([C@H](C)O)n1ncn(-c2ccc(N3CCN(c4ccc(OC[C@@H]5CO[C@@](Cn6cncn6)(c6ccc(F)cc6F)C5)cc4)CC3)cc2)c1=O [POSACONAZOLE]
log10CFU/g [1]: 5.6
Activity [2]: Active
log10CFU/g [3]: 4.5
log10CFU/g [4]: 5.8
Activity [5]: Active
Activity [6]: Active
Activity [7]: Active
IC90 [8]: 7.2 µg/mL (≈ 10.3 µM)
IC90 ([8]; read-out: IC90): > 8 µg/mL
IC50 [9]: 4.7 µg/mL (≈ 6.71 µM)
IC90 [9]: > 8 µg/mL
log10CFU/g [10]: 5.4
Activity [11]: Active
Activity [12]: Active
log10CFU/g [13]: 5.1
Activity [14]: Active
log10CFU/g [15]: 5.6
Activity [16]: Active
log10CFU/g [17]: 4.4
Activity [18]: Active
Activity [19]: Active
log10CFU/g [20]: 2.9
Activity [21]: Active
Activity [22]: Active
Activity [23]: Active
